Experimental data taken from ChEMBL document CHEMBL1123100, “Angiotensin converting enzyme inhibitors: 1,5-benzothiazepine derivatives” (J Med Chem, 1985).

Assays:
[1] = molecular target: T1, Angiotensin-converting enzyme (Rattus norvegicus, UniProt P47820); experiment: Inhibition of Angiotensin I converting enzyme in rat
T1 sequence (P47820 whole entry): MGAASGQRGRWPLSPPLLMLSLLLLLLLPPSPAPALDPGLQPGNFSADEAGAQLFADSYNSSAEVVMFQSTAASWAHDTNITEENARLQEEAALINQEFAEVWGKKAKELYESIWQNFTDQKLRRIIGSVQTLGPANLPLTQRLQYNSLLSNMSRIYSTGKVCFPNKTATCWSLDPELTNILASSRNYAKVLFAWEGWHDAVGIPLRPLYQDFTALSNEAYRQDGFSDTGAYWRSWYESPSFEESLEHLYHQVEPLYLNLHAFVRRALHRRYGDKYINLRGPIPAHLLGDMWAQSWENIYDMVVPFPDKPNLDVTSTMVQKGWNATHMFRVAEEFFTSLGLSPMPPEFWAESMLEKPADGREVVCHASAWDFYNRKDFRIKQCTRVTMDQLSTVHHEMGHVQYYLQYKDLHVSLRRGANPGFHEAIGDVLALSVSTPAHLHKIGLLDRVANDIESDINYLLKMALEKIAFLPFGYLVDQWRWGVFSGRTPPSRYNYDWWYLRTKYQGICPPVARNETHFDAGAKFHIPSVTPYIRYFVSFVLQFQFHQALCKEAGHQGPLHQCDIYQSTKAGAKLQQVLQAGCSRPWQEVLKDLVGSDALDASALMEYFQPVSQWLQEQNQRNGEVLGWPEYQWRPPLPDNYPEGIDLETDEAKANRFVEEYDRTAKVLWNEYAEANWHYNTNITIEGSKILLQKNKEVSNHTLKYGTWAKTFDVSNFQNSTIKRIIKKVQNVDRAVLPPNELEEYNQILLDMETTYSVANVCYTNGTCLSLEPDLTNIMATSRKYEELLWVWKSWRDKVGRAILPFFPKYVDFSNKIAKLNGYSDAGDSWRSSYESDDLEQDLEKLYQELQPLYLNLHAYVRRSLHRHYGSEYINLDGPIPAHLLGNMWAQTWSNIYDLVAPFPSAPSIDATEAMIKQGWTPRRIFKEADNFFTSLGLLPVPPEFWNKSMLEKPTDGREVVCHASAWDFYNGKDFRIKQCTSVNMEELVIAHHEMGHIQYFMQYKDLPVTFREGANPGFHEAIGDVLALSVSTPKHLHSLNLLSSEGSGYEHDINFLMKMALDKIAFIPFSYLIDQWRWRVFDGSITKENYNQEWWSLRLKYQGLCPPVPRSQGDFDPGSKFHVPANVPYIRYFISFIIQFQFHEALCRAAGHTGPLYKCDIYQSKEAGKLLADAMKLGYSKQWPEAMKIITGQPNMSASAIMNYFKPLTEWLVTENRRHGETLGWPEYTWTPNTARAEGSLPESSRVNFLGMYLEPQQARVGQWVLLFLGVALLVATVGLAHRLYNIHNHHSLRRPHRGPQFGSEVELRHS

[2] = tested on: Rattus norvegicus; experiment: Percent inhibition of angiotensin I (AI) pressor response after oral administration (dose of 1.0 mg/kg) to conscious normotensive rats; type: functional
In short: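 Angiotensin I pressor response measured in conscious normotensive rats, 1 h after oral dosing of test compound; value is percent inhibition of the pressor response.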

[3] = tested on: Rattus norvegicus; experiment: Percent inhibition of angiotensin I (AI) pressor response after intravenous administration (dose of 0.05 mg/kg)to conscious normotensive rats; type: functional
In short: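 Angiotensin I pressor response measured in conscious normotensive rats, 15 min after intravenous dosing of test compound; value is percent inhibition of the pressor response.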

[4] = tested on: Rattus norvegicus; experiment: The maximal change in blood pressure recorded during the 4-day test period in spontaneously hypertensive rats (SHR) after oral administration; type: functional

SMILES | IC50 [1] | inhibition in vivo at 1 mg/kg [2] | inhibition in vivo at 0.05 mg/kg [3] | Max delta BP [4]
O=C(O)CN1C(=O)[C@@H](NC(CCc2ccccc2)C(=O)O)C[S+]([O-])c2ccccc21 (stereo partly specified) | 5.9 nM |  |  | 
O=C(O)CN1C(=O)[C@@H](NC(CCc2ccccc2)C(=O)O)CCc2ccccc21 (stereo partly specified) | 1.7 nM |  |  | 
O=C(O)CN1C(=O)[C@@H](N[C@H](CCc2ccccc2)C(=O)O)CSc2ccccc21 | 240 nM |  |  | 
O=C(O)CN1C(=O)[C@@H](N[C@@H](CCc2ccccc2)C(=O)O)CSc2ccccc21 | 2.9 nM |  |  | 
O=C(O)CN1C(=O)[C@@H](NC(CCc2ccccc2)C(=O)O)CS(=O)(=O)c2ccccc21 (stereo partly specified) | 2900 nM |  |  | 
O=C(O)CN1C(=O)[C@@H](NC(CCc2ccccc2)C(=O)O)CSc2ccccc21 (stereo partly specified) | 9.8 nM |  |  | 
CCOC(=O)C(CCc1ccccc1)NC1CSc2ccccc2N(CC(=O)O)C1=O.Cl (stereo in doubt; 14c) | 2200 nM | 39% | 75% | -35 mmHg
CCOC(=O)C(CCc1ccccc1)N[C@H]1CSc2ccccc2N(CC(=O)O)C1=O (stereo partly specified) | 8000 nM |  |  | 
CCOC(=O)CN1C(=O)[C@@H](NC(CCc2ccccc2)C(=O)OCC)CCc2ccccc21 (stereo partly specified) | 430 nM | 88% | 77% | -76 mmHg
CCOC(=O)C(CCc1ccccc1)NC1CSc2ccccc2N(CC(=O)O)C1=O (stereo in doubt; 14a) | 860 nM |  |  | 
